Screens as filed in PubChem BioAssay.
VIM-2 inhibitor – VIM-2 metallo-beta-lactamase inhibitors, primary screen, biochemical, epi-absorbance readout, Pseudomonas aeruginosa enzyme | inhibition, % at 5.6 µM | AID 1527, 2009 | purified VIM-2, nitrocefin hydrolysis, epi-absorbance fluorescence | 290,000 compounds, 0.89% hits;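 active means inhibition above the mean of all tested compounds plus 3 SD, cutoff set per screening run, cut at about 7.5% in these data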;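 further: red hydrolysis product quenches plate fluorescence so inhibitors raise well fluorescence; 0% = enzyme with DMSO and 100% = DMSO without enzyme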
IMP-1 inh-1 – IMP-1 metallo-beta-lactamase inhibitors, primary screen, biochemical, epi-absorbance readout, Pseudomonas aeruginosa enzyme. metallo-beta-lactamase IMP-1 (Pseudomonas aeruginosa). purified IMP-1, nitrocefin hydrolysis, epi-absorbance fluorescence. inhibition, % at 5.6 µM. 290,000 compounds, 0.45% hits;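 active means inhibition above the mean plus 3 SD of all compounds in the same screening run, cut at about 4.5% in these data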;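 further: 0% = IMP-1 with DMSO and 100% = DMSO wells lacking enzyme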
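Material – recombinant IMP-1 enzyme, purified · Amount – IMP-1 0.2 nM before substrate addition · Medium – HEPES buffer pH 7.1 with ZnSO4 and Brij 35 · Timing – 25 °C, 15 min preincubation, 25 min reaction · Measured by – plate fluorescence quenching by hydrolysis product, ex 480/em 530 nm · Read-out – percent enzyme inhibition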
RanGTP-Impb inh – inhibitors of RanGTP-importin-beta interaction, primary screen, biochemical, FRET, CFP-Ran, YFP-importin-beta, homogeneous; Ran GTPase (GTP-bound) - importin-beta complex; cell-free CFP-Ran/YFP-importin-beta FRET ratio; inhibition, % (no concentration beside the values); 300,000 compounds, 1.1% hits;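 active means more than half of the replicate wells show a fall in the fluorescence ratio signal beyond about 16%, limit read from the data, passing the limit was not always enough; inconclusive means exactly half of the replicate wells pass the set limit; inactive means fewer than half of replicates pass the limit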;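 further: 0% = DMSO wells and 100% = Ran loaded with GDP instead of GTP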
Runt-SMMHC FRET – inhibitors of RUNX1 Runt–CBFb-SMMHC binding, primary screen, biochemical, FRET, Cerulean-Runt, Venus-CBFb-SMMHC, uHTS | AID 1434, 2008 | inhibition, % at 20 µM | 220,000 compounds, 0.74% hits | Runt-related transcription factor 1 (Homo sapiens) + Core-binding factor subunit beta … | Cerulean-Runt/Venus-CBFb-SMMHC FRET ratio 530/480, 1 h;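 active means mean inhibition across duplicate retests at 20 µM reaching about 50%, limit read from the data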;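 further: 0% = DMSO wells and 100% = wells with excess untagged CBFb-SMMHC; inhibitors lower the FRET ratio by blocking Runt binding to CBFb-SMMHC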
Target sequence (Q01196 whole entry, looked up): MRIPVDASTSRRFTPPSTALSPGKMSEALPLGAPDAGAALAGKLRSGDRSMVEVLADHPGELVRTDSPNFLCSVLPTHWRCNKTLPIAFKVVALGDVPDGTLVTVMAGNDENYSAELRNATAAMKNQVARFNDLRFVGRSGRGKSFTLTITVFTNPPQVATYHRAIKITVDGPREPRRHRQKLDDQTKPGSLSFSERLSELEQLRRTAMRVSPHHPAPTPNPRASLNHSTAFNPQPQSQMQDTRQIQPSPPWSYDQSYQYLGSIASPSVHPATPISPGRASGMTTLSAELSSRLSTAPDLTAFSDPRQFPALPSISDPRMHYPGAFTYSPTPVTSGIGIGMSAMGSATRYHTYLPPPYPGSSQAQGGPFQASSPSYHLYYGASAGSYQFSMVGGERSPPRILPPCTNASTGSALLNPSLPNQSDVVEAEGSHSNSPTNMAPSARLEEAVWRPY
Target sequence (Q13951 whole entry, looked up): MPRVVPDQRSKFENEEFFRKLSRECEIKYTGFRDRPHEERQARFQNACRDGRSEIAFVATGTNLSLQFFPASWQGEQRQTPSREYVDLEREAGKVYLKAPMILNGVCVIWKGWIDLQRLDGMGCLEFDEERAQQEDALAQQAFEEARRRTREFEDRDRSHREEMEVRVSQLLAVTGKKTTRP
Runt-CBFb FRET – inhibitors of RUNX1 Runt–CBFb binding, primary screen, biochemical, FRET, Cerulean-Runt, Venus-CBFb, uHTS. Cerulean-Runt/Venus-CBFb FRET ratio 530/480, 1 h. Runt-related transcription factor 1 (Homo sapiens) + Core-binding factor subunit beta …. AID 1496, 2009. inhibition, % at 20 µM. 220,000 compounds, 0.46% hits;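 active means inhibition over about 50% at 20 µM in the single-dose screen, limit read from the data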;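 further: 0% = DMSO wells and 100% = excess unlabeled CBFb competitor control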
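Assay system: Cerulean-tagged RUNX1 Runt domain (FRET donor) fusion protein / Amount: 100 nM each of Venus-CBFb and Cerulean-Runt domain / Medium: Tris buffer pH 7.5 with salts and BSA / Also added: Venus-CBFb 100 nM / Schedule: 1 h complex formation plus 1 h compound treatment, room temperature / Signal: FRET fluorescence / Read-out: loss of energy transfer signal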
IMP-1 inh-2 – IMP-1 metallo-beta-lactamase inhibitors, confirmation, selectivity assay for selective VIM-2 inhibitor project, biochemical, epi-absorbance readout, triplicate; 1,300 tested, under 10 active; AID 1856, 2009; purified IMP-1, nitrocefin hydrolysis, epi-absorbance fluorescence; inhibition, % at 5.6 µM; shares compounds with VIM-2 inhibitor; call rule not given here;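 further: 0% = enzyme with vehicle and 100% = vehicle without enzyme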
VIM-2 FRET ctr – VIM-2 inhibitors in FRET format, confirmation, artefact control for selective VIM-2 inhibitor project, biochemical, epi-absorbance artifact exclusion; shares compounds with VIM-2 inhibitor; purified VIM-2, CCF2 FRET substrate hydrolysis; inhibition, % at 5.6 µM; 1,300 compounds, 23% hits;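 active means inhibition above the mean of all tested compounds plus 3 SD, cut at about 19% in these data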;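 further: 0% = VIM-2 plus DMSO and 100% = no enzyme wells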
TEM-1 counter – TEM-1 serine beta-lactamase inhibitors, counter-screen for VIM-2 inhibitor project, biochemical, epi-absorbance, HTS | Purified TEM-1, nitrocefin hydrolysis, epi-absorbance fluorescence | AID 1866, 2009 | shares compounds with VIM-2 inhibitor | inhibition, % at 5.6 µM | 1,300 compounds, 3% hits;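 active means inhibition above that campaign's mean inhibition plus 3 SD, cut at about 0.46% in these data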;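 further: 0% = TEM-1 with DMSO and 100% = TEM-1 with 100 µM potassium clavulanate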
VIM-2 confirm 2 – VIM-2 metallo-beta-lactamase inhibitors, confirmation, biochemical, epi-absorbance, hits shared with IMP-1 screen. shares compounds with VIM-2 inhibitor. purified VIM-2, nitrocefin hydrolysis. inhibition, % at 5.6 µM. 1,300 compounds, 96% hits. AID 2187, 2009;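 active means inhibition of the VIM-2 beta-lactamase enzyme above about 11% from the earlier first-round screen, limit read from the data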;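 further: 0% = VIM-2 with DMSO and 100% = buffer wells without enzyme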
The depositor's hits bear a star; u = inconclusive; x = no result shown. The list is not random: actives were taken first. Their share in the collection is about 2.6%.

SMILES	VIM-2 inhibitor	IMP-1 inh-1	RanGTP-Impb inh	Runt-SMMHC FRET	Runt-CBFb FRET	IMP-1 inh-2	VIM-2 FRET ctr	TEM-1 counter	VIM-2 confirm 2
Oc1ccc(-c2nccc(-c3ccc(F)cc3)n2)cc1	15.8*	-1.8	u	x	x	-2.4	-5.6	-3.7	30.8*
CCc1c(C(=O)N/N=C/c2ccco2)nnn1-c1nonc1N	-0.3	-1.4	-1.4	x	x	x	x	x	x
O=C(O)c1ccc(-c2ccccn2)s1	0.2	-2.2	-2.6	3.6	-0.9	x	x	x	x
Cc1ccc2nc3c(cc(C(=O)NC4CCCC4)c(=N)n3CCCn3ccnc3)c(=O)n2c1	28.8*	0.4	156.2*	x	x	-3.6	-16.6	-4.8	68.3*
CCOC(=O)N=S(N)(=O)c1ccccc1 (stereo not given)	23.1*	-1.8	3.2	-0.5	-0.8	-1.9	51.0*	-5.0	33.9*
CC(=O)Nc1nc(C2CC2)cc(-c2ccccc2)c1C#N	1.6	-1.2	-2.6	-1.9	-0.7	x	x	x	x
CCOC(=O)Cn1ccc(NC(=O)c2ccc3c(c2)OCO3)n1	-1.6	-1.7	4.5	x	x	x	x	x	x
CCN(CC)CCCCNc1ncc2cc(-c3cc(OC)cc(OC)c3)c(NC(=O)NC(C)(C)C)nc2n1	17.3*	-2.7	8.8	x	x	-3.8	5.4	-7.5	24.7*
Cc1ccc(C(=O)NCc2ccccn2)cc1NC1=NC2CS(=O)(=O)CC2S1 (stereo not given)	0.0	-4.5	-1.4	x	x	x	x	x	x
O=C1Cc2ccccc2C(=O)N1Cc1cccc(Cl)c1	-5.4	-1.2	-3.2	x	x	x	x	x	x
Cc1cc(/C=C2/SC(=S)N(c3cccc(Cl)c3)C2=O)c(C)n1-c1cccnc1	-0.2	0.7	4.3	x	x	x	x	x	x
CCc1ccc(C)[n+](CC(=O)c2cccs2)c1	-1.8	-2.2	-0.7	x	x	x	x	x	x
Cc1c(OCC(=O)N2CCC[C@@H]2C(=O)O)ccc2c3c(c(=O)oc12)CCC3	35.5*	-3.8	-3.7	x	x	-3.5	50.8*	-9.7	37.2*
Cc1ccc2cc3cc(C(=O)NCCCN4CCCC4=O)oc3nc2c1	1.3	-2.6	2.3	x	x	x	x	x	x
Cc1cccn2c(=O)c3cc(C(=O)NCC(C)C)sc3nc12	14.3*	-2.9	-3.6	x	x	-2.4	-3.4	-3.1	23.0*
CCOCCCn1c(=S)[nH]c2cc(C(=O)NC3CCCC(C)C3C)ccc2c1=O (stereo not given)	-3.0	-3.4	-1.9	x	x	x	x	x	x
O=C(NC1CCCC1)C(c1cccnc1)N(Cc1ccccc1F)C(=O)c1csnn1 (stereo not given)	-2.9	-3.0	7.4	x	x	x	x	x	x
COc1ccc(NC(=O)CCc2nnc3ccc(NCc4ccco4)nn23)cc1OC	-2.1	-3.8	1.9	x	x	x	x	x	x
COc1ccccc1OCCn1cc(/C=C(\C#N)C(=O)NCc2ccco2)c2ccccc21	-3.0	-2.7	2.5	-7.9	0.3	x	x	x	x
COc1cc(/C=C(\C#N)C(=O)NC(C)C)ccc1OCc1ccc(C(=O)O)cc1	-2.6	-4.2	-2.6	2.7	-1.8	x	x	x	x
COc1ccc(-c2cc3c(=O)n(CC(=O)N4CCN(C)CC4)ncn3n2)cc1	16.7*	-5.1	-0.6	x	x	-3.0	-2.1	-5.1	30.5*
Cc1c(OCC(=O)NCCN2CCOCC2)ccc2c3c(c(=O)oc12)CCC3	26.9*	0.5	u	x	x	-1.8	-3.0	-9.5	31.2*
Cc1c(OCC(=O)N2CCC(C(N)=O)CC2)ccc2c3c(c(=O)oc12)CCC3	22.8*	-3.8	0.2	x	x	-2.1	1.9	-18.7	43.3*
CC(C)(C)c1ccc(S(=O)(=O)NCC(=O)N2CCCC2)cc1	-0.9	-4.3	-2.1	x	x	x	x	x	x
COc1ccccc1C(=O)Nc1ccnn1C1CCN(CC2CC=CCC2)CC1 (stereo not given)	-2.6	-1.3	6.0	x	x	x	x	x	x
SMILES	VIM-2 inhibitor	IMP-1 inh-1	RanGTP-Impb inh	Runt-SMMHC FRET	Runt-CBFb FRET	IMP-1 inh-2	VIM-2 FRET ctr	TEM-1 counter	VIM-2 confirm 2
CC1CC(C)CN(CCCNS(=O)(=O)c2ccc3c(c2)CCN3C(=O)C2CC2)C1 (stereo not given)	12.3*	-4.0	-0.7	x	x	-2.9	-0.9	-6.2	8.9*
CCc1nc(Nc2ccc(N3CCN(C(C)=O)CC3)cc2)c2oc3ccccc3c2n1	82.3*	-1.1	-0.8	-2.2	12.0	-3.0	-0.2	-5.8	83.7*
Cc1cc(N2C(=O)CC(N3CCN(c4ccc(C(=O)c5cccs5)cc4)CC3)C2=O)no1 (stereo not given)	13.2*	-1.9	u	-1.1	-0.6	-4.5	0.1	-7.4	3.2
COc1ccc(CNc2nc(NC(C)=O)nn2-c2ccccc2)cc1	-1.6	-3.6	0.9	x	x	x	x	x	x
CC(O)CNc1ccc(-c2n[nH]c(=O)c3ccccc23)cc1[N+](=O)[O-] (stereo not given)	20.0*	-2.9	-4.4	x	x	-3.2	-3.0	-6.8	34.3*
Cc1cc(C=C2C(=O)c3ccccc3C2=O)c(C)n1-c1ccccc1	-1.4	-0.8	-2.5	-89.4	-12.7	x	x	x	x
O=C(O)COc1ccccc1/C=N/n1c(C2CCCCC2)n[nH]c1=S	27.5*	-3.9	-4.0	x	x	-3.0	53.1*	-7.8	39.7*
O=C1/C(=C/c2ccccc2Cl)SC(=S)N1CCCC(=O)N(CCO)c1ccccc1	-1.1	-0.3	0.6	x	x	x	x	x	x
CCOC(=O)N/N=C/c1c(F)cccc1F	-2.7	-0.5	2.5	-0.6	-2.8	x	x	x	x
CCOC(=O)c1c(CN(C)C)n(-c2ccccc2)c2cc(Br)c(OC)cc12	3.6	-3.1	5.9	-2.6	-1.2	x	x	x	x
Cc1nnc2c(SC(C)C)nc3ccccc3n12	13.5*	-3.9	-5.2	x	x	-2.3	0.1	-5.3	22.3*
CC(Oc1ccc2c3c(c(=O)oc2c1)CCC3)C(=O)NCc1ccccn1 (stereo not given)	20.7*	0.2	1.1	x	x	-2.3	3.0	-4.5	28.9*
COc1ccc(Cl)c2c1[nH]c1nc(SCc3ccccn3)nnc12	13.4*	1.3	-6.0	-10.8	-11.0	-2.9	2.2	-8.2	21.5*
O=C(c1ccco1)N1N=C(c2ccc(Cl)cc2)CC1c1ccco1 (stereo not given)	35.2*	-2.7	-3.2	x	x	-3.9	69.3*	-8.8	43.6*
